Laboratory results: paper PMC9284555 (Journal of Agricultural and Food Chemistry, 2022)

What was measured:
[1] = assay type: in vivo, human; settings: for relative intensity (EGCG = 1): LC-MS intensity in human plasma after ingestion of catechin-rich tea; for AUC0–6h / T1/2 / Tmax: human plasma, oral catechin-rich beverage (135 mg EGCG), mean ± SD, n = 10
Summary of the method: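 Ten healthy fasted men drank 350 mL of a beverage with 615 mg catechins (135 mg EGCG). Plasma was taken at 0.5–6 h, acid/ascorbate/EDTA-stabilised and stored at −80 °C. Samples went through solid-phase extraction with an ethyl gallate internal standard. Analytes were identified and quantified by Orbitrap LC–MS (calibration 1–500 ng/mL). Parameters came from noncompartmental analysis; mean ± SD.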

SULT1A1 = settings: inhibition of SULT1A1; cited from earlier work
SULT1A3 = settings: inhibition of SULT1A3; cited from earlier work
COMT = settings: inhibition of COMT; cited from earlier work

Compound	relative intensity (EGCG = 1) [1]	AUC0–6h [1] [nmol·h·L^–1]	T1/2 [1] [h]	Tmax [1] [h]	IC50 (SULT1A1) [µM]	IC50 (SULT1A3) [µM]	IC50 (COMT) [µM]
O=C(O[C@@H]1Cc2c(O)cc(O)cc2O[C@@H]1c1cc(O)c(O)c(O)c1)c1cc(O)c(O[C@@H]2O[C@H](C(=O)O)[C@@H](O)[C@H](O)[C@H]2O)c(O)c1 [EGCG-4″-glucuronide]	0.39	198.9 ± 23.8	1.5 ± 0.64	1.3 ± 0.26			
O=C(O[C@@H]1Cc2c(O)cc(O)cc2O[C@@H]1c1cc(O)c(O)c(O)c1)c1cc(O)c(OS(=O)(=O)O)c(O)c1 [EGCG-4″-sulfate]	0.76	715.2 ± 127.1	3.9 ± 1.5	2.5 ± 0.60			
O=c1c(O)c(-c2ccc(O)c(O)c2)oc2cc(O)cc(O)c12 [quercetin]					0.41 to 13	7	0.9 to 8.5
(E)GCG-dimethyl-sulfate [(E)GCG-diMe-sulfate]	0.54						
